According to publication PMC9080015 (RSC Advances, 2018):
Like-named read-outs stand apart in the source and are kept apart here.

Tests used:
Assay type in all cases: biochemical
CYP1A2 = target: T1, CYP1A2 (Homo sapiens, UniProt P05177); assay: EROD assay, recombinant human CYP1A2 inhibition
T1 sequence (P05177 2-516 limits assumed): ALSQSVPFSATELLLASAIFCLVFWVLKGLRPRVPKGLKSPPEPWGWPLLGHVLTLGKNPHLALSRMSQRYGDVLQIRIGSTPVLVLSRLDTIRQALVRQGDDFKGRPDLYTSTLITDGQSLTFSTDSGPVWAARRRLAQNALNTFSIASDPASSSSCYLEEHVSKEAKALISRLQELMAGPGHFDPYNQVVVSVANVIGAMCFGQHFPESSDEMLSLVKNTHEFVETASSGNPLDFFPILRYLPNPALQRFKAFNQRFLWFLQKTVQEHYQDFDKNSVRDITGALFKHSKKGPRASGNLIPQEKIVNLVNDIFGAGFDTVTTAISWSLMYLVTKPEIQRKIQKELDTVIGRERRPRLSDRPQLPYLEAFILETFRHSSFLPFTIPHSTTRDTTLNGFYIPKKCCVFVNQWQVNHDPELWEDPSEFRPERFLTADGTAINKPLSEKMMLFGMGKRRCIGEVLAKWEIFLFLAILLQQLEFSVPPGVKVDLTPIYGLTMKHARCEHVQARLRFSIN

CYP1A1 = target: T2, CYP1A1 (Homo sapiens, UniProt P04798); assay: EROD assay, recombinant human CYP1A1 inhibition
T2 sequence (P04798 1-512): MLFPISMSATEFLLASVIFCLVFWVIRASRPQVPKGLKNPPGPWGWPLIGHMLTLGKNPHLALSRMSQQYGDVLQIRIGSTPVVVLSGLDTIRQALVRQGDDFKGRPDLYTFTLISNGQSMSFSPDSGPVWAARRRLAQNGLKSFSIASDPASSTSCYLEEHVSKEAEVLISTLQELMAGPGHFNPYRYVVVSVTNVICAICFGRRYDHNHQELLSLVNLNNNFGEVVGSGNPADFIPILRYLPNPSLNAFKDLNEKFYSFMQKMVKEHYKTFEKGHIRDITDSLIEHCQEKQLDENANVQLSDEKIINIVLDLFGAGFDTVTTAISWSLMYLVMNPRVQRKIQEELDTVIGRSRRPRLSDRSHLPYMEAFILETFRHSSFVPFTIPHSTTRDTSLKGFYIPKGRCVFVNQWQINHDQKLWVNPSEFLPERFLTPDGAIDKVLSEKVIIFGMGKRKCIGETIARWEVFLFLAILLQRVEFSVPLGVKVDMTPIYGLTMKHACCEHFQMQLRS
Method in brief: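 Supersomes with P450 reductase. Test compound is taken from 10 mM DMSO stock into Tris–HCl pH 7.4 (final DMSO <1% v/v), at several concentrations. Methanol stop. Resorufin fluorescence read at ex 544/em 590 nm. IC50 from nonlinear regression, log(inhibitor) vs normalized response, variable slope.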

recombinant human CYP1B1 = target: T3, recombinant human CYP1B1 (Homo sapiens, UniProt Q16678); assay: EROD assay, recombinant human CYP1B1 inhibition; details: for IC50 ratio 1A1/1B1: selectivity for CYP1B1 over CYP1A1; for IC50 ratio 1A2/1B1: selectivity for CYP1B1 over CYP1A2
T3 sequence (Q16678 1-543): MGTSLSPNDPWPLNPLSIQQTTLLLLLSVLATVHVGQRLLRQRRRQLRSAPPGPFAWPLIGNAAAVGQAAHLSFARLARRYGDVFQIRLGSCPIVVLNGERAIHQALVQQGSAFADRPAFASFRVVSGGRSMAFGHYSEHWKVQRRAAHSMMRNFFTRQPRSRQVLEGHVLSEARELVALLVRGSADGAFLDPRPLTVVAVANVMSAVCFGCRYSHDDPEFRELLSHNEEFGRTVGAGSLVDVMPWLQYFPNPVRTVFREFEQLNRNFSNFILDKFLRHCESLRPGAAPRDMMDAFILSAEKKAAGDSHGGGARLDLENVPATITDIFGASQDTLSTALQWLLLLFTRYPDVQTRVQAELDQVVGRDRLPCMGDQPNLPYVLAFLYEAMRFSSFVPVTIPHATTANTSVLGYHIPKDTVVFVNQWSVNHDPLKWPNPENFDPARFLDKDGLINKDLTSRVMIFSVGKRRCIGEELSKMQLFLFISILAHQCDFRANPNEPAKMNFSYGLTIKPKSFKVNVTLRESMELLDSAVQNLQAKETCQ

[1] = read-out: IC50 values (nM) 1B1, EROD assay, 20 fmol CYP1B1, 150 nM 7-ER, 37 °C, 35 min

## 2-Phenylbenzo[h]quinolin-4-ol [Compound 4a]
CYP1A2; read-out: IC50 values (nM) 1A2, EROD assay, 60 fmol CYP1A2, 150 nM 7-ER, 37 °C, 50 min
  IC50: 147 nM
CYP1A1; read-out: IC50 values (nM) 1A1, EROD assay, 10 fmol CYP1A1, 150 nM 7-ER, 37 °C, 15 min
  IC50: 18.5 nM
Recombinant human CYP1B1; [1]
  IC50: 7.6 nM
Recombinant human CYP1B1
  IC50 ratio 1A1/1B1: 2.4
  IC50 ratio 1A2/1B1: 19.3

## O=C1CC(c2ccccc2)Nc2c1ccc1ccccc21 (stereo not drawn) [Compound 1a, 2-Phenyl-2,3-dihydrobenzo[h]quinolin-4(1H)-one]
CYP1A2
  IC50: 953 nM
CYP1A1
  IC50: 405 nM
Recombinant human CYP1B1
  IC50: 131 nM
  IC50 ratio 1A1/1B1: 3.1
  IC50 ratio 1A2/1B1: 7.3

## COc1cc(C2CC(=O)c3ccc4ccccc4c3N2)cc(OC)c1OC (stereo not drawn) [Compound 1b, 2-(3,4,5-Trimethoxyphenyl)-2,3-dihydrobenzo[h]quinolin-4(1H)-one]
CYP1A2
  IC50: > 5000 nM
CYP1A1
  IC50: 44.6 nM
Recombinant human CYP1B1
  IC50: 20.2 nM
  IC50 ratio 1A1/1B1: 2.2
  IC50 ratio 1A2/1B1: >247.5

## O=C1CC(c2ccccc2F)Nc2c1ccc1ccccc21 (stereo not drawn) [Compound 1c, 2-(2-Fluorophenyl)-2,3-dihydrobenzo[h]quinolin-4(1H)-one]
CYP1A2
  IC50: 1100 nM
CYP1A1
  IC50: 578 nM
Recombinant human CYP1B1
  IC50: 139 nM
  IC50 ratio 1A1/1B1: 4.1
  IC50 ratio 1A2/1B1: 7.9

## O=C1CC(c2cccc(F)c2)Nc2c1ccc1ccccc21 (stereo not drawn) [Compound 1d, 2-(3-Fluorophenyl)-2,3-dihydrobenzo[h]quinolin-4(1H)-one]
CYP1A2
  IC50: 1050 nM
CYP1A1
  IC50: 493 nM
Recombinant human CYP1B1
  IC50: 98.6 nM
  IC50 ratio 1A1/1B1: 5.0
  IC50 ratio 1A2/1B1: 10.6

## O=C1c2ccc3ccccc3c2N[C@@H](c2ccccc2)[C@H]1O [Compound 2a, (2S,3R) 3-Hydroxy-2-phenyl-2,3-dihydrobenzo[h]quinolin-4(1H)-one]
CYP1A2
  IC50: 1410 nM
CYP1A1
  IC50: 588 nM
Recombinant human CYP1B1
  IC50: 260 nM
  IC50 ratio 1A1/1B1: 2.3
  IC50 ratio 1A2/1B1: 5.4

## COc1cc([C@@H]2Nc3c(ccc4ccccc34)C(=O)[C@@H]2O)cc(OC)c1OC [Compound 2b, (2S,3R) 3-Hydroxy-2-(3,4,5-trimethoxyphenyl)-2,3-dihydrobenzo[h]quinolin-4(1H)-one]
CYP1A2
  IC50: > 5000 nM
CYP1A1
  IC50: 1160 nM
Recombinant human CYP1B1
  IC50: 303 nM
  IC50 ratio 1A1/1B1: 3.8
  IC50 ratio 1A2/1B1: >16.5

## O=c1c(O)c(-c2ccccc2)[nH]c2c1ccc1ccccc12 [Compound 3a, 3-Hydroxy-2-phenylbenzo[h]quinolin-4(1H)-one]
CYP1A2
  IC50: > 5000 nM
CYP1A1
  IC50: 898 nM
Recombinant human CYP1B1
  IC50: 86.7 nM
  IC50 ratio 1A1/1B1: 10.4
  IC50 ratio 1A2/1B1: >57.7

## O=c1c(O)c(-c2ccccc2F)[nH]c2c1ccc1ccccc12 [Compound 3b, 2-(2-Fluorophenyl)-3-hydroxybenzo[h]quinolin-4(1H)-one]
CYP1A2
  IC50: > 5000 nM
CYP1A1
  IC50: 1780 nM
Recombinant human CYP1B1
  IC50: 85.9 nM
  IC50 ratio 1A1/1B1: 20.8
  IC50 ratio 1A2/1B1: >58.2

## O=c1c(O)c(-c2ccc(O)cc2)[nH]c2c1ccc1ccccc12 [Compound 3c, 3-Hydroxy-2-(4-hydroxyphenyl)benzo[h]quinolin-4(1H)-one]
CYP1A2
  IC50: > 5000 nM
CYP1A1
  IC50: 525 nM
Recombinant human CYP1B1
  IC50: 142 nM
  IC50 ratio 1A1/1B1: 3.7
  IC50 ratio 1A2/1B1: >35.3

## O=c1c(O)c(-c2ccc(F)cc2)[nH]c2c1ccc1ccccc12 [Compound 3d, 2-(4-Fluorophenyl)-3-hydroxybenzo[h]quinolin-4(1H)-one]
CYP1A2
  IC50: > 5000 nM
CYP1A1
  IC50: 334 nM
Recombinant human CYP1B1
  IC50: 93.3 nM
  IC50 ratio 1A1/1B1: 3.6
  IC50 ratio 1A2/1B1: >53.6

## O=c1cc(-c2ccccc2)[nH]c2c1ccc1ccccc12 [Compound 3e, 2-Phenylbenzo[h]quinolin-4(1H)-one]
CYP1A2
  IC50: 483 nM
CYP1A1
  IC50: 103 nM
Recombinant human CYP1B1
  IC50: 17.3 nM
  IC50 ratio 1A1/1B1: 6.0
  IC50 ratio 1A2/1B1: 27.9

## COc1cc(-c2ccccc2)nc2c1ccc1ccccc12 [Compound 4b, 4-Methoxy-2-phenylbenzo[h]quinoline]
CYP1A2; human, recombinant human CYP1A2 with P450 reductase (Supersomes), pH 7.4, probe 7-ethoxyresorufin (7-ER), 150 nM
  IC50 at 50 min: > 5 µM
CYP1A1; human, recombinant human CYP1A1 with P450 reductase (Supersomes), pH 7.4, probe 7-ethoxyresorufin (7-ER), 150 nM
  IC50 at 15 min: > 5 µM
Recombinant human CYP1B1; EROD assay, 20 fmol CYP1B1, 150 nM 7-ER, 37 °C, 35 min
  IC50 values (nM) 1B1: no longer a CYP1 inhibitor
Recombinant human CYP1B1; [1]
  IC50: > 5000 nM

## COc1cc2c(=O)cc(-c3ccccc3)[nH]c2c2c(OC)cccc12 [Compound 5a, 6,10-Dimethoxy-2-phenylbenzo[h]quinolin-4(1H)-one]
CYP1A2
  IC50: 148 nM
CYP1A1
  IC50: 12.6 nM
Recombinant human CYP1B1
  IC50: 16.6 nM
  IC50 ratio 1A1/1B1: 0.8
  IC50 ratio 1A2/1B1: 8.9

## COc1cc2c(=O)cc(-c3ccccc3F)[nH]c2c2c(OC)cccc12 [Compound 5b, 2-(2-Fluorophenyl)-6,10-dimethoxybenzo[h]quinolin-4(1H)-one]
CYP1A2
  IC50: 174 nM
CYP1A1
  IC50: 26.4 nM
Recombinant human CYP1B1
  IC50: 27.9 nM
  IC50 ratio 1A1/1B1: 0.9
  IC50 ratio 1A2/1B1: 6.2

## COc1cc2c(=O)cc(-c3cccc(F)c3)[nH]c2c2c(OC)cccc12 [Compound 5c, 2-(3-Fluorophenyl)-6,10-dimethoxybenzo[h]quinolin-4(1H)-one]
CYP1A2
  IC50: 331 nM
CYP1A1
  IC50: 39.3 nM
Recombinant human CYP1B1
  IC50: 7.8 nM
  IC50 ratio 1A1/1B1: 5.0
  IC50 ratio 1A2/1B1: 42.4

## COc1cc2c(=O)cc(-c3cccc(Cl)c3)[nH]c2c2c(OC)cccc12 [Compound 5d, 2-(3-Chlorophenyl)-6,10-dimethoxybenzo[h]quinolin-4(1H)-one]
CYP1A2
  IC50: 84.5 nM
CYP1A1
  IC50: 29.4 nM
Recombinant human CYP1B1
  IC50: 27.6 nM
  IC50 ratio 1A1/1B1: 1.1
  IC50 ratio 1A2/1B1: 3.1

## COc1cccc(-c2cc(=O)c3cc(OC)c4cccc(OC)c4c3[nH]2)c1 [Compound 5f, 6,10-Dimethoxy-2-(3-methoxyphenyl)benzo[h]quinolin-4(1H)-one]
CYP1A2
  IC50: 190 nM
CYP1A1
  IC50: 35.8 nM
Recombinant human CYP1B1
  IC50: 7.1 nM
  IC50 ratio 1A1/1B1: 5.0
  IC50 ratio 1A2/1B1: 26.8

## COc1cc2c(=O)cc(-c3ccc(F)cc3)[nH]c2c2c(OC)cccc12 [Compound 5g, 2-(4-Fluorophenyl)-6,10-dimethoxybenzo[h]quinolin-4(1H)-one]
CYP1A2
  IC50: 2110 nM
Recombinant human CYP1B1
  IC50 ratio 1A1/1B1: 2.7
  IC50 ratio 1A2/1B1: 540.3

## COc1ccc(-c2cc(=O)c3cc(OC)c4cccc(OC)c4c3[nH]2)cc1 [Compound 5h, 6,10-Dimethoxy-2-(4-methoxyphenyl)benzo[h]quinolin-4(1H)-one]
CYP1A2
  IC50: > 5000 nM
Recombinant human CYP1B1
  IC50 ratio 1A1/1B1: 15.8
  IC50 ratio 1A2/1B1: >1219.5

## COc1cc2c(=O)cc(-c3ccc(C(F)(F)F)cc3)[nH]c2c2c(OC)cccc12 [Compound 5i, 6,10-Dimethoxy-2-(4-(trifluoromethyl)phenyl)benzo[h]quinolin-4(1H)-one]
CYP1A2
  IC50: 1340 nM
CYP1A1
  IC50: 300 nM
Recombinant human CYP1B1
  IC50: 34.4 nM
  IC50 ratio 1A1/1B1: 8.7
  IC50 ratio 1A2/1B1: 38.9

## COc1cc(-c2cc(=O)c3cc(OC)c4cccc(OC)c4c3[nH]2)cc(OC)c1OC [Compound 5j, 6,10-Dimethoxy-2-(3,4,5-trimethoxyphenyl)benzo[h]quinolin-4(1H)-one]
CYP1A2
  IC50: > 5000 nM
CYP1A1
  IC50: 809 nM
Recombinant human CYP1B1
  IC50: 164 nM
  IC50 ratio 1A1/1B1: 4.9
  IC50 ratio 1A2/1B1: >30.5
